Test system: not listed separately
Test: Drug uptake in Sprague-Dawley rat brain at 10 mg/kg, po measured after 8 hrs
Format: ADME, organism-based
Details: read-out: Drug uptake
Procedure, shortened: (§1)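 Sprague-Dawley rats dosed orally once at 10 mg/kg as parent or glycinate prodrug (prodrug dose adjusted to parent), vehicle 0.5% Methocel/0.1% Tween 80/99.4% water; parent compound measured in brain 8 h post dose, n = 2.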

| Structure (SMILES) | concentration at 8 h [nM] |
| --- | --- |
| COc1cc(-n2cnc3cc(-c4ccc(Cl)cc4)sc3c2=O)ccc1OCC1(O)CCOCC1 | < 3 |
| COc1cc(-n2cnc3cc(-c4ccc(Cl)cc4)sc3c2=O)ccc1OCC1(O)CCC1 | < 3 |

Test system: not listed separately
Test: Plasma concentration in Sprague-Dawley rat at 10 mg/kg, po measured after 8 hrs
Format: ADME, organism-based
Details: not given
Procedure, shortened: (§2)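 SD rats given 10 mg/kg orally as parent or glycine prodrug (prodrug dose adjusted to parent), in 0.5% Methocel/0.1% Tween 80/99.4% water. Plasma and brain levels of parent measured 8 h post dose, n = 2; 0–8 h plasma AUC also determined.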

| Structure (SMILES) | concentration at 8 h [nM] |
| --- | --- |
| COc1cc(-n2cnc3cc(-c4ccc(Cl)cc4)sc3c2=O)ccc1OCC1(O)CCOCC1 | 29 |
| COc1cc(-n2cnc3cc(-c4ccc(Cl)cc4)sc3c2=O)ccc1OCC1(O)CCC1 | 6 |

Test system: not listed separately
Test: Drug level in Sprague-Dawley rat brain assessed as 6-(4-chlorophenyl)-3-(4-((3,3-difluoro-1-hydroxycyclobutyl)methoxy)-3-methoxyphenyl)thieno[3,2-d]pyrimidin-4(3H)-one level measured on day 4 post 20 hrs of last dosage
Format: ADME, tissue-based
Details: in vivo, read-out: Ct
Procedure, shortened: (§3)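 Sub-chronic study in Sprague-Dawley rats: oral glycinate prodrug at 3, 10 and 30 mg/kg once daily for 4 days, vehicle 0.5% Methocel/0.1% Tween 80/99.4% water; parent compound measured in brain on day 4 at 20 h.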

| Structure (SMILES) | concentration [nM] |
| --- | --- |
| COc1cc(-n2cnc3cc(-c4ccc(Cl)cc4)sc3c2=O)ccc1OCC1(OC(=O)CN)CC(F)(F)C1 | 7960 |

Test system: not listed separately
Test: Protein binding in Sprague-Dawley rat plasma at 10 mg/kg, po qd for 4 days
Format: ADME, organism-based
Details: read-out: PPB

| Structure (SMILES) | fraction unbound at 96 h |
| --- | --- |
| COc1cc(-n2cnc3cc(-c4ccc(Cl)cc4)sc3c2=O)ccc1OCC1(O)CC1 | < 0.02 |
| COc1cc(-n2cnc3cc(-c4ccc(Cl)cc4)sc3c2=O)ccc1OCC1(O)CCOCC1 | < 0.02 |
| COc1cc(-n2cnc3cc(-c4ccc(Cl)cc4)sc3c2=O)ccc1OCC1(O)CCC1 | < 0.02 |
| COc1cc(-n2cnc3cc(-c4ccc(Cl)cc4)sc3c2=O)ccc1OCC1(O)COC1 | < 0.02 |
| COc1cc(-n2cnc3cc(-c4ccc(Cl)cc4)sc3c2=O)ccc1OCC1(O)CCCC1 | < 0.02 |

Test system: Rattus norvegicus
Test: Antiobesity activity in DIO Sprague-Dawley rat assessed as body weight loss at 10 mg/kg, po qd for 4 days
Format: functional
Details: not given
Procedure, shortened: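 Sprague-Dawley rats dosed orally once daily for 4 days at 3, 10 and 30 mg/kg (vehicle 0.5% Methocel/0.1% Tween 80/99.4% water), n = 8; body weight change from baseline versus vehicle-treated animals, value given for 10 mg/kg.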

| Structure (SMILES) | Activity [%] |
| --- | --- |
| COc1cc(-n2cnc3cc(-c4ccc(Cl)cc4)sc3c2=O)ccc1OCC1(OC(=O)CN)COC1 | 0 |
| COc1cc(-n2cnc3cc(-c4ccc(Cl)cc4)sc3c2=O)ccc1OCC1(OC(=O)CN)CC(F)(F)C1 | 6.4 |

Test system: Rattus norvegicus
Test: Toxicity in Sprague-Dawley rat assessed as incidence of biliary lesions at 30 mg/kg, po for 4 days
Format: organism-based
Details: in vivo, 96 h
Procedure, shortened: (§4)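 SD rats dosed orally once daily for 4 days at 3, 10 and 30 mg/kg, as glycine prodrug in 0.5% Methocel/0.1% Tween 80 vehicle. Parent plasma and brain levels taken on day 4 at 20 h; n = 8. Biliary lesions examined.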

| Structure (SMILES) | Activity [%] |
| --- | --- |
| COc1cc(-n2cnc3cc(-c4ccc(Cl)cc4)sc3c2=O)ccc1OCC1(O)COC1 | 40 |

Test system: not listed separately
Test: Plasma concentration in Sprague-Dawley rat assessed as parent compound level at 10 mg/kg, po measured after 8 hrs
Format: ADME, organism-based
Details: not given
Procedure, shortened: as §2

| Structure (SMILES) | concentration at 8 h [nM] |
| --- | --- |
| COc1cc(-n2cnc3cc(-c4ccc(Cl)cc4)sc3c2=O)ccc1OCC1(OC(=O)CN)COC1 | 1160 |
| COc1cc(-n2cnc3cc(-c4ccc(Cl)cc4)sc3c2=O)ccc1OCC1(OC(=O)CN)CC(F)(F)C1 | 4500 |

Test system: not listed separately
Test: AUC in Sprague-Dawley rat assessed as parent compound level at 10 mg/kg, po measured after 8 hrs
Format: ADME, organism-based
Design: dose 10 mg/kg, time < 8 hr, route oral
Details: in vivo

| Structure (SMILES) | AUC [µM·h] |
| --- | --- |
| COc1cc(-n2cnc3cc(-c4ccc(Cl)cc4)sc3c2=O)ccc1OCC1(OC(=O)CN)COC1 | 34.9 |
| COc1cc(-n2cnc3cc(-c4ccc(Cl)cc4)sc3c2=O)ccc1OCC1(OC(=O)CN)CC(F)(F)C1 | 38.1 |

Test system: not listed separately
Test: Drug level in Sprague-Dawley rat brain assessed as 6-(4-chlorophenyl)-3-(4-((3-hydroxyoxetan-3-yl)methoxy)-3-methoxyphenyl)thieno[3,2-d]pyrimidin-4(3H)-one level measured on day 4 post 20 hrs of last dosage
Format: ADME, tissue-based
Details: in vivo, read-out: Ct
Procedure, shortened: as §3

| Structure (SMILES) | concentration [nM] |
| --- | --- |
| COc1cc(-n2cnc3cc(-c4ccc(Cl)cc4)sc3c2=O)ccc1OCC1(OC(=O)CN)COC1 | < 3 |

Test system: not listed separately
Test: Solubility of the compound in phosphate buffer at pH 6.4
Format: physicochemical
Details: not given
Procedure, shortened: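 Solubility of parent compounds and prodrugs measured in 50 mM phosphate buffer, pH 6.4.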

| Structure (SMILES) | solubility [µg/mL] |
| --- | --- |
| COc1cc(-n2cnc3cc(-c4ccc(Cl)cc4)sc3c2=O)ccc1OCC1(O)CC1 | < 1 |
| COc1cc(-n2cnc3cc(-c4ccc(Cl)cc4)sc3c2=O)ccc1OCC1(O)CCOCC1 | < 1 |
| COc1cc(-n2cnc3cc(-c4ccc(Cl)cc4)sc3c2=O)ccc1OCC1(O)CCC1 | < 1 |
| COc1cc(-n2cnc3cc(-c4ccc(Cl)cc4)sc3c2=O)ccc1OCC1(OC(=O)CN)CC(F)(F)C1 | < 1 |
| COc1cc(-n2cnc3cc(-c4ccc(Cl)cc4)sc3c2=O)ccc1OCC1(O)COC1 | < 1 |
| COc1cc(-n2cnc3cc(-c4ccc(Cl)cc4)sc3c2=O)ccc1OCC1(O)CCCC1 | < 1 |

Test system: not listed separately
Test: Plasma concentration in Sprague-Dawley rat assessed as 6-(4-chlorophenyl)-3-(4-((3,3-difluoro-1-hydroxycyclobutyl)methoxy)-3-methoxyphenyl)thieno[3,2-d]pyrimidin-4(3H)-one level measured on day 4 post 20 hrs of last dosage
Details: not given
Procedure, shortened: as §4

| Structure (SMILES) | concentration [nM] |
| --- | --- |
| COc1cc(-n2cnc3cc(-c4ccc(Cl)cc4)sc3c2=O)ccc1OCC1(OC(=O)CN)CC(F)(F)C1 | 12800 |

Test system: not listed separately
Test: Metabolic stability in human liver microsomes assessed as compound remaining at 3 uM measured after 10 min
Format: ADME
Details: read-out: Stability
Procedure, shortened: (§5)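 Test compound at 3.0 µM incubated with liver microsomes for 10 minutes; read-out is percent of parent remaining.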

| Structure (SMILES) | remaining at 10 min, 3 µM [%] |
| --- | --- |
| COc1cc(-n2cnc3cc(-c4ccc(Cl)cc4)sc3c2=O)ccc1OCC1(O)CC1 | 94 |
| COc1cc(-n2cnc3cc(-c4ccc(Cl)cc4)sc3c2=O)ccc1OCC1(O)CCOCC1 | 87 |
| COc1cc(-n2cnc3cc(-c4ccc(Cl)cc4)sc3c2=O)ccc1OCC1(O)COC1 | 100 |
| COc1cc(-n2cnc3cc(-c4ccc(Cl)cc4)sc3c2=O)ccc1OCC1(O)CCCC1 | 73 |

Test system: not listed separately
Test: Displacement of [Phe13,125I]Tyr19]-MCH from human MCHR1 E4Q/A5T double mutant expressed in HEK293 cells by TopCount scintillation counting method
Format: cell-based
Details: not given

| Structure (SMILES) | Ki [nM] |
| --- | --- |
| COc1cc(-n2cnc3cc(-c4ccc(Cl)cc4)sc3c2=O)ccc1OCC1(O)CC1 | 17.5 |
| COc1cc(-n2cnc3cc(-c4ccc(Cl)cc4)sc3c2=O)ccc1OCC1(O)CCOCC1 | 11.2 |
| COc1cc(-n2cnc3cc(-c4ccc(Cl)cc4)sc3c2=O)ccc1OCC1(O)CCC1 | 9.8 |
| COc1cc(-n2cnc3cc(-c4ccc(Cl)cc4)sc3c2=O)ccc1OCC1(O)COC1 | 8.7 |
| COc1cc(-n2cnc3cc(-c4ccc(Cl)cc4)sc3c2=O)ccc1OCC1(O)CCCC1 | 11.9 |

Test system: not listed separately
Test: Plasma concentration in Sprague-Dawley rat assessed as 6-(4-chlorophenyl)-3-(4-((3-hydroxyoxetan-3-yl)methoxy)-3-methoxyphenyl)thieno[3,2-d]pyrimidin-4(3H)-one level measured on day 4 post 20 hrs of last dosage
Details: not given
Procedure, shortened: as §4

| Structure (SMILES) | concentration [nM] |
| --- | --- |
| COc1cc(-n2cnc3cc(-c4ccc(Cl)cc4)sc3c2=O)ccc1OCC1(OC(=O)CN)COC1 | 37 |

Test system: not listed separately
Test: AUC in Sprague-Dawley rat at 10 mg/kg, po measured after 8 hrs
Format: ADME, organism-based
Design: time < 8 hr, dose 10 mg/kg, route oral
Details: in vivo

| Structure (SMILES) | AUC at 8 h [µM·h] |
| --- | --- |
| COc1cc(-n2cnc3cc(-c4ccc(Cl)cc4)sc3c2=O)ccc1OCC1(O)CCOCC1 | 0.4 |
| COc1cc(-n2cnc3cc(-c4ccc(Cl)cc4)sc3c2=O)ccc1OCC1(O)CCC1 | 0.2 |

Test system: not listed separately
Test: Drug uptake in Sprague-Dawley rat brain assessed as parent compound level at 10 mg/kg, po measured after 8 hrs
Format: ADME, organism-based
Details: read-out: Drug uptake
Procedure, shortened: as §1

| Structure (SMILES) | concentration at 8 h [nM] |
| --- | --- |
| COc1cc(-n2cnc3cc(-c4ccc(Cl)cc4)sc3c2=O)ccc1OCC1(OC(=O)CN)COC1 | 1130 |
| COc1cc(-n2cnc3cc(-c4ccc(Cl)cc4)sc3c2=O)ccc1OCC1(OC(=O)CN)CC(F)(F)C1 | 11300 |

Test system: not listed separately
Test: Ratio of drug level in brain to plasma in Sprague-Dawley rat at 10 mg/kg, po measured after 8 hrs
Format: ADME, organism-based
Details: brain and plasma, read-out: BPR
Procedure, shortened: as §2

| Structure (SMILES) | Kp at 8 h |
| --- | --- |
| COc1cc(-n2cnc3cc(-c4ccc(Cl)cc4)sc3c2=O)ccc1OCC1(OC(=O)CN)CC(F)(F)C1 | 2.5 |

Test system: not listed separately
Test: Metabolic stability in rat liver microsomes assessed as compound remaining at 3 uM measured after 10 min
Format: ADME
Details: read-out: Stability
Procedure, shortened: as §5

| Structure (SMILES) | remaining at 10 min, 3 µM [%] |
| --- | --- |
| COc1cc(-n2cnc3cc(-c4ccc(Cl)cc4)sc3c2=O)ccc1OCC1(O)CC1 | 61 |
| COc1cc(-n2cnc3cc(-c4ccc(Cl)cc4)sc3c2=O)ccc1OCC1(O)CCOCC1 | 27 |
| COc1cc(-n2cnc3cc(-c4ccc(Cl)cc4)sc3c2=O)ccc1OCC1(O)CCC1 | 24 |
| COc1cc(-n2cnc3cc(-c4ccc(Cl)cc4)sc3c2=O)ccc1OCC1(O)COC1 | 47 |
| COc1cc(-n2cnc3cc(-c4ccc(Cl)cc4)sc3c2=O)ccc1OCC1(O)CCCC1 | 14 |

Test system: not listed separately
Test: Lipophilicity, log P of the compound at pH 7 by HPLC analysis
Format: physicochemical
Details: buffer
Procedure, shortened: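 LogP determined by HPLC at pH 7.0.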

| Structure (SMILES) | logP |
| --- | --- |
| COc1cc(-n2cnc3cc(-c4ccc(Cl)cc4)sc3c2=O)ccc1OCC1(O)CC1 | 4.1 |
| COc1cc(-n2cnc3cc(-c4ccc(Cl)cc4)sc3c2=O)ccc1OCC1(O)CCOCC1 | 4.2 |
| COc1cc(-n2cnc3cc(-c4ccc(Cl)cc4)sc3c2=O)ccc1OCC1(O)CCC1 | 4.7 |
| COc1cc(-n2cnc3cc(-c4ccc(Cl)cc4)sc3c2=O)ccc1OCC1(O)COC1 | 3.8 |
| COc1cc(-n2cnc3cc(-c4ccc(Cl)cc4)sc3c2=O)ccc1OCC1(O)CCCC1 | 4.7 |

Test system: not listed separately
Test: Metabolic stability in mouse liver microsomes assessed as compound remaining at 3 uM measured after 10 min
Format: ADME
Details: read-out: Stability
Procedure, shortened: as §5

| Structure (SMILES) | remaining at 10 min, 3 µM [%] |
| --- | --- |
| COc1cc(-n2cnc3cc(-c4ccc(Cl)cc4)sc3c2=O)ccc1OCC1(O)CC1 | 99 |
| COc1cc(-n2cnc3cc(-c4ccc(Cl)cc4)sc3c2=O)ccc1OCC1(O)CCOCC1 | 98 |
| COc1cc(-n2cnc3cc(-c4ccc(Cl)cc4)sc3c2=O)ccc1OCC1(O)COC1 | 100 |
